Assay results reported in ChEMBL document CHEMBL3616432, “(+)-Dehydroabietylamine derivatives target triple-negative breast cancer” (Eur J Med Chem, 2015).
Activity calls are given as the source filed them. The calls are words filed in the database; no cut-off is given here.

Columns and labels:
[1] = Efflux ratio of permeability from basolateral to apical side over apical to basolateral side in human Caco2 cells; type: ADME, cell-based; conditions: Caco-2
MDA-MB-231 [2] = assay: Induction of apoptosis in human triple-negative MDA-MB-231 cells assessed as late apoptotic cells after 12 hrs by Annexin V-FITC/propidium iodide staining-based flow cytometry (reference value: 3.7%); type: functional
MDA-MB-231 [3] = assay: Induction of apoptosis in human triple-negative MDA-MB-231 cells assessed as cell detachment at 16 uM after 6 to 48 hrs by microscopic analysis; type: functional, cell-based
MDA-MB-231 [4] = assay: Induction of apoptosis in human triple-negative MDA-MB-231 cells assessed as early apoptotic cells after 12 hrs by Annexin V-FITC/propidium iodide staining-based flow cytometry (reference value: 3.1%); type: functional
MDA-MB-231 [5] = assay: Induction of apoptosis in human triple-negative MDA-MB-231 cells assessed as increase in cleaved caspase-3 level after 6 to 12 hrs by western blot analysis; type: functional, cell-based
MDA-MB-231 [6] = assay: Induction of apoptosis in human triple-negative MDA-MB-231 cells assessed as viable cells after 12 hrs by Annexin V-FITC/propidium iodide staining-based flow cytometry (reference value: 93.1%); type: functional
MDA-MB-231 [7] = assay: Antiproliferative activity against human triple-negative MDA-MB-231 cells after 72 hrs by CellTiter-Glo assay; type: functional, cell-based; conditions: MDA-MB-231, 72 h
MDA-MB-231 [8] = assay: Induction of apoptosis in human triple-negative MDA-MB-231 cells assessed as cell shrinkage at 16 uM after 6 to 48 hrs by microscopic analysis; type: functional, cell-based
[9] = Intrinsic clearance in human microsomes; type: ADME, Microsome
[10] = Permeability of the compound at pH 7.4 assessed as drug retention by PAMPA assay; type: physicochemical
MDA-MB-231 [11] = assay: Induction of apoptosis in human triple-negative MDA-MB-231 cells assessed as increase in cleaved caspase-9 level after 6 to 12 hrs by western blot analysis; type: functional, cell-based
MDA-MB-231 [12] = assay: Cell cycle arrest in human triple-negative MDA-MB-231 cells assessed as accumulation at G0/G1 phase at 8.5 uM after 12 hrs by propidium iodide staining-based flow cytometry (reference value: 48.36%); type: functional
[13] = Intrinsic clearance in mouse microsomes; type: ADME, Microsome
MDA-MB-231 [14] = assay: Induction of apoptosis in human triple-negative MDA-MB-231 cells assessed as necrotic cells after 12 hrs by Annexin V-FITC/propidium iodide staining-based flow cytometry (reference value: 0.1%); type: functional
MDA-MB-231 [15] = assay: Antiproliferative activity against human triple-negative MDA-MB-231 cells at 9 uM after 72 hrs by CellTiter-Glo assay; type: functional, cell-based
[16] = Half life in human microsomes; type: ADME, Microsome
MDA-MB-231 [17] = assay: Induction of apoptosis in human triple-negative MDA-MB-231 cells assessed as cell death at 16 uM after 6 to 48 hrs by microscopic analysis; type: functional, cell-based
[18] = Half life in mouse plasma; type: ADME, cell-free
Procedure, shortened: (§1)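 Compound stability incubated in human or mouse plasma; half-life determined, with known drugs as controls.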

MDA-MB-231 [19] = assay: Cell cycle arrest in human triple-negative MDA-MB-231 cells assessed as accumulation at G2/M phase at 8.5 uM after 12 hrs by propidium iodide staining-based flow cytometry (reference value: 20.40%); type: functional
[20] = Half life in human plasma; type: ADME, cell-free; procedure, shortened: as §1
MDA-MB-231 [21] = assay: Induction of apoptosis in human triple-negative MDA-MB-231 cells assessed as decrease in caspase-7 level after 6 to 12 hrs by western blot analysis; type: functional, cell-based
MDA-MB-231 [22] = assay: Induction of apoptosis in human triple-negative MDA-MB-231 cells assessed as increase in cleaved caspase-8 level after 6 to 12 hrs by western blot analysis; type: functional, cell-based
MCF7 [23] = assay: Antiproliferative activity against human ER-positive MCF7 cells after 72 hrs by CellTiter-Glo assay; type: functional, cell-based
MDA-MB-231 [24] = assay: Induction of DNA fragmentation in human triple-negative MDA-MB-231 cells at 8.5 uM by propidium iodide staining-based flow cytometry; type: functional, cell-based; conditions: TDE = time-dependent effect
[25] = Plasma protein binding in human; type: ADME, cell-free; conditions: read-out: PPB (converted)
MDA-MB-231 [26] = assay: Induction of apoptosis in human triple-negative MDA-MB-231 cells assessed as increase in DR5 level after 12 hrs by western blot analysis; type: functional, cell-based
[27] = Permeability of the compound at pH 7.4 by PAMPA assay; type: physicochemical; conditions: read-out: permeability
MDA-MB-231 [28] = assay: Induction of apoptosis in human triple-negative MDA-MB-231 cells assessed as increase in cleaved PARP level by western blot analysis; type: functional, cell-based; conditions: TDE = time-dependent effect
[29] = Apparent permeability from basolateral to apical side in human Caco2 cells; type: ADME, cell-based; conditions: Caco-2
MDA-MB-231 [30] = assay: Cell cycle arrest in human triple-negative MDA-MB-231 cells assessed as accumulation at S phase at 8.5 uM after 12 hrs by propidium iodide staining-based flow cytometry (reference value: 31.23%); type: functional
[31] = Apparent permeability from apical to basolateral side in human Caco2 cells; type: ADME, cell-based; conditions: Caco-2
[32] = Plasma protein binding in mouse; type: ADME; conditions: read-out: PPB (converted)
[33] = Half life in mouse microsomes; type: ADME, Microsome
MDA-MB-231 [34] = assay: Cell cycle arrest in human triple-negative MDA-MB-231 cells assessed as accumulation at S phase at 2.5 uM after 12 hrs by propidium iodide staining-based flow cytometry (reference value: 31.23%); type: functional
MDA-MB-231 [35] = assay: Induction of apoptosis in human triple-negative MDA-MB-231 cells at 2.5 uM after 6 to 48 hrs by microscopic analysis; type: functional, cell-based
MDA-MB-231 [36] = assay: Cell cycle arrest in human triple-negative MDA-MB-231 cells assessed as accumulation at G0/G1 phase at 2.5 uM after 12 hrs by propidium iodide staining-based flow cytometry (reference value: 48.36%); type: functional
MDA-MB-231 [37] = assay: Cell cycle arrest in human triple-negative MDA-MB-231 cells assessed as accumulation at G2/M phase at 2.5 uM after 12 hrs by propidium iodide staining-based flow cytometry (reference value: 20.40%); type: functional
MDA-MB-231 [38] = assay: Antiproliferative activity against human triple-negative MDA-MB-231 cells at <= 50 uM after 72 hrs by CellTiter-Glo assay; type: functional, cell-based
HepG2 = assay: Cytotoxicity against human HepG2 cells at <= 50 uM after 72 hrs by CellTiter-Glo assay; type: cell-based; conditions: hepg2, 72 h
MDA-MB-231 [39] = assay: Antiproliferative activity against human triple-negative MDA-MB-231 cells at 29 uM after 72 hrs by CellTiter-Glo assay; type: functional, cell-based
MDA-MB-231 [40] = assay: Cell cycle arrest in human triple-negative MDA-MB-231 cells assessed as accumulation at S phase at 28.5 uM after 12 hrs by propidium iodide staining-based flow cytometry (reference value: 31.23%); type: functional
MDA-MB-231 [41] = assay: Cell cycle arrest in human triple-negative MDA-MB-231 cells assessed as accumulation at G0/G1 phase at 28.5 uM after 12 hrs by propidium iodide staining-based flow cytometry (reference value: 48.36%); type: functional
HEK293 = assay: Cytotoxicity against HEK293 cells at <= 50 uM after 72 hrs by CellTiter-Glo assay; type: cell-based; conditions: human, hek293, 72 h
MDA-MB-231 [42] = assay: Cell cycle arrest in human triple-negative MDA-MB-231 cells assessed as accumulation at G2/M phase at 28.5 uM after 12 hrs by propidium iodide staining-based flow cytometry (reference value: 20.40%); type: functional
MDA-MB-231 [43] = assay: Cell cycle arrest in human triple-negative MDA-MB-231 cells assessed as accumulation at S phase at 30.0 uM after 12 hrs by propidium iodide staining-based flow cytometry (reference value: 31.23%); type: functional
MDA-MB-231 [44] = assay: Antiproliferative activity against human triple-negative MDA-MB-231 cells at 35 uM after 72 hrs by CellTiter-Glo assay; type: functional, cell-based
MCF7 [45] = assay: Antiproliferative activity against human ER-positive MCF7 cells at 48 uM after 72 hrs by CellTiter-Glo assay; type: functional, cell-based
MDA-MB-231 [46] = assay: Cell cycle arrest in human triple-negative MDA-MB-231 cells assessed as accumulation at G0/G1 phase at 30.0 uM after 12 hrs by propidium iodide staining-based flow cytometry (reference value: 48.36%); type: functional
Homo sapiens = organism: Homo sapiens; assay: Antiproliferative activity against human ER-positive MA11 cells at 48 uM after 72 hrs by CellTiter-Glo assay; type: functional
MDA-MB-231 [47] = assay: Cell cycle arrest in human triple-negative MDA-MB-231 cells assessed as accumulation at G2/M phase at 30.0 uM after 12 hrs by propidium iodide staining-based flow cytometry (reference value: 20.40%); type: functional
MDA-MB-231 [48] = assay: Induction of DNA fragmentation in human triple-negative MDA-MB-231 cells at 30 uM by propidium iodide staining-based flow cytometry; type: functional, cell-based

Compound: CC(C)c1ccc2c(c1)CC[C@H]1[C@](C)(CNS(=O)(=O)c3c(F)c(F)c(F)c(F)c3F)CCC[C@]21C
- efflux ratio [1]: 0.8
- Activity (MDA-MB-231 [2]): 16.7%
- Activity (MDA-MB-231 [3]): Active
- Activity (MDA-MB-231 [4]): 21.3%
- Activity (MDA-MB-231 [5]): Active
- Activity (MDA-MB-231 [6]): 61.5%
- EC50 (MDA-MB-231 [7]): 9 µM
- Activity (MDA-MB-231 [8]): Active
- CLint scaled [9]: 22.3 mL/min/kg
- permeability [10]: 60.4%
- Activity (MDA-MB-231 [11]): Active
- Activity (MDA-MB-231 [12]): 61.26%
- CLint scaled [13]: 112 mL/min/kg
- Activity (MDA-MB-231 [14]): 0.5%
- Activity (MDA-MB-231 [15]): Active
- half-life [16]: 0.93 h
- Activity (MDA-MB-231 [17]): Active
- half-life [18]: 37.7 h
- Activity (MDA-MB-231 [19]): 18.37%
- half-life [20]: 6.76 h
- Activity (MDA-MB-231 [21]): Active
- Activity (MDA-MB-231 [22]): Active
- Activity (MCF7 [23]): inactive
- Activity (MDA-MB-231 [24]): tde
- fraction unbound [25]: 0.052
- Activity (MDA-MB-231 [26]): Active
- Papp [27]: 62.5 ×10⁻⁶ cm/s
- Activity (MDA-MB-231 [28]): tde
- Papp B→A [29]: 1.57 ×10⁻⁶ cm/s
- Activity (MDA-MB-231 [30]): 20.37%
- Papp A→B [31]: 1.96 ×10⁻⁶ cm/s
- fraction unbound [32]: 0.007
- half-life [33]: 0.51 h

Compound: CN[C@@H]1C[C@H]2O[C@@](C)([C@@H]1OC)n1c3ccccc3c3c4c(c5c6ccccc6n2c5c31)C(=O)NC4 [STAUROSPORINE]
- Activity (MDA-MB-231 [34]): 33.22%
- Activity (MDA-MB-231 [4]): 25%
- Activity (MDA-MB-231 [6]): 55.7%
- Activity (MDA-MB-231 [14]): 0.5%
- Activity (MDA-MB-231 [35]): inactive
- Activity (MDA-MB-231 [36]): 43.5%
- Activity (MDA-MB-231 [37]): 23.28%

Compound: CC(C)c1cc2c(cc1O)[C@@]1(C)CCCC(C)(C)[C@@H]1CC2 [FERRUGINOL]
- Activity (MDA-MB-231 [2]): 9.6%
- Activity (MDA-MB-231 [38]): Active
- Activity (HepG2): Non-toxic
- Activity (MDA-MB-231 [4]): 4.4%
- Activity (MDA-MB-231 [39]): Active
- Activity (MDA-MB-231 [40]): 29.7%
- Activity (MDA-MB-231 [6]): 85.8%
- Activity (MDA-MB-231 [41]): 50.76%
- Activity (MDA-MB-231 [11]): inactive
- Activity (MDA-MB-231 [14]): 0.2%
- Activity (MDA-MB-231 [21]): Active
- Activity (HEK293): Non-toxic
- Activity (MDA-MB-231 [26]): Active
- Activity (MDA-MB-231 [42]): 19.54%
- Activity (MDA-MB-231 [28]): tde

Compound: CC(C)c1ccc2c(c1)CC[C@H]1[C@](C)(CNS(=O)(=O)c3ccc(C=O)cc3)CCC[C@]21C
- Activity (MDA-MB-231 [2]): 6%
- Activity (MDA-MB-231 [4]): 3.4%
- Activity (MDA-MB-231 [5]): Active
- Activity (MDA-MB-231 [6]): 90.4%
- Activity (MDA-MB-231 [43]): 19.7%
- Activity (MDA-MB-231 [44]): Active
- Activity (MCF7 [45]): inactive
- Activity (MDA-MB-231 [46]): 63.41%
- Activity (MDA-MB-231 [11]): Active
- Activity (MDA-MB-231 [14]): 0.2%
- Activity (MDA-MB-231 [21]): Active
- Activity (Homo sapiens): Active
- Activity (MDA-MB-231 [22]): Active
- Activity (MDA-MB-231 [47]): 16.89%
- Activity (MDA-MB-231 [26]): Active
- Activity (MDA-MB-231 [28]): tde
- Activity (MDA-MB-231 [48]): Active
